According to PubChem BioAssay:
Records with an inconclusive call do not appear.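 How the source made its calls, unless noted: active means cell viability at or below a set limit in both duplicate runs, the limit being the all-compound median minus 4 SD (cut at about 23% in these data, passing the limit was not always enough); inconclusive means no clear call, values can overlap the other calls; inactive means the rest.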

How the values were obtained:
[1] = S. cerevisiae growth inhibition in permissive medium (OD615), pilot counter-assay for S. cerevisiae lifespan shortening project, permissive growth control (AID 705;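 active means growth inhibition above 25% in both replicates, a cutoff set 3 SD above the mean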); conditions: OD615, 24 h, at 10 µM, stronger effect = higher value
Procedure, shortened: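 System: Engineered DeaD yeast | Buffer or medium: SC raffinose/galactose permissive medium | Incubation: Cells pre-grown 4 h, then 24 h compound exposure, 30 °C humidified | Measured by: Absorbance (optical density) at 615 nm | Read-out: Reduction in yeast growth (OD615)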

[2] = S. cerevisiae growth inhibition in restrictive medium, OD615, pilot screen, restrictive growth control, yeast lifespan reduction project (AID 706;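 active means growth inhibition above a set limit, 3 SD over mean compound inhibition, in both replicates, cut at about 43% in these data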;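 further: modified DeaD lifespan yeast strain shifted to restrictive glucose medium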); conditions: OD615, 48 h, at 10 µM, stronger effect = higher value
Procedure, shortened: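 Material: modified S. cerevisiae; Medium: glucose-based CSMM-D restrictive medium; Compound dosing: one concentration, 10 µM final, 0.25% DMSO; Incubation: 48 h compound exposure at 30 °C; Measured by: OD615.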

[3] = doxorubicin toxicity protection in MRP-1 cells – H69AR cells, CellTiter-Glo, duplicate, MRP-1 activator project, pilot screen (AID 807;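 active means viability increase at or above a cutoff of the median across tested compounds plus 3 SD, cut at about 8.5% in these data, passing the limit was not always enough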;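 further: compound pretreatment 18-22 h then 72 h combined with doxorubicin; 0% = doxorubicin alone and 100% = vehicle without doxorubicin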); conditions: H69AR viability with doxorubicin, CellTiter-Glo luminescence; at 10 µM; stronger effect = higher value
[4] = viability of HCT116 without oncogenic beta-catenin – human colon tumor cells, pilot screen (AID 823); conditions: HCT116 beta-catenin knockout viability, CellTiter-Glo, 60 h; at 10 µM; stronger effect = lower value;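 further: 0% = wells killed by 20 µM Hyamine and 100% = untreated DMSO cell wells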
[5] = viability of PTEN-null HCT116 cells – cell-based, HCT116 clonal line, CellTiter-Glo, pilot screen (AID 824;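 active means viability at or below 27.92% in each of two runs, the all-compound median minus 4 SD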;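 further: 0% = 20 µM Hyamine control and 100% = vehicle cell control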); conditions: HCT116 PTEN-deleted viability, 60 h, at 10 µM, stronger effect = lower value
[6] = RAM pathway blockade in budding yeast – dse1pr::URA3 reporter, 5-FOA selection, pilot screen (AID 869;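 active means inhibition over a set limit, the all-compound mean plus 3 SD, in both replicate runs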;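 further: 0% = DMSO wells with no growth and 100% = 10 µM 1-NA-PP1 with full growth; RAM network block rescues cells from 5-FOA so hits raise OD615 growth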); conditions: S. cerevisiae dse1pr::URA3 5-FOA growth, OD615, 2 d; at 10 µM; stronger effect = higher value; strain carries analog-sensitive mutant Cbk1 kinase
[7] = RAM signaling pathway blockade in yeast – S. cerevisiae, Pdr1DBD-CYC8 efflux-inhibited sensitized strain, primary screen (AID 1298;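 active means RAM network inhibition above 8.4% in each of two replicates, 3 SD over the compound average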;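 further: 0% = DMSO untreated cells without growth and 100% = 10 µM 1-NA-PP1 full growth; higher means more yeast growth rescued from 5-FOA killing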); conditions: S. cerevisiae cbk1-as DSE1-URA3 strain, 5-FOA growth OD615, 2 d; at 50 µM; stronger effect = higher value

CCOc1ccccc1C1C(C(=O)Nc2ccccc2OC)=C(C)Nc2nc(CCCO)nn21 (centres undefined)
inactive: growth inhibition [1] -20.1% | growth inhibition [2] -8.73% | viability increase [3] -3.55% | viability [4] 89.5% | viability [5] 88% | inhibition [6] 1.01% | RAM network inhibition [7] 4.4%

O=S(=O)(NCC(c1cccnc1)N1CCN(c2ccc(F)cc2)CC1)c1ccc(F)cc1 (centres undefined)
inactive: growth inhibition [1] -0.55% | growth inhibition [2] -0.65% | viability increase [3] -2.52% | viability [4] 87.4% | viability [5] 84.5% | inhibition [6] 4.02% | RAM network inhibition [7] 4.9%

Cc1nc2ccccn2c1/C(O)=C1\C(=O)C(=O)N(CCCN(C)C)C1c1ccc(Cl)cc1 (centres undefined)
inactive: growth inhibition [1] -12.2% | growth inhibition [2] -4.13% | viability increase [3] -1.34% | viability [4] 109% | viability [5] 95.9% | inhibition [6] 0.18% | RAM network inhibition [7] -1.78%

CC1(C)CC(=O)N(CC(=O)O)c2ccccc2S1(=O)=O
inactive: growth inhibition [1] -4.39% | growth inhibition [2] 4.7% | viability increase [3] -0.77% | viability [4] 99.8% | viability [5] 96.3% | inhibition [6] 1.42% | RAM network inhibition [7] 4.48%

Cc1c(NC(=O)C2CCCN2S(=O)(=O)c2ccccc2)c(=O)n(-c2ccccc2)n1C (centres undefined)
inactive: growth inhibition [1] -8.82% | growth inhibition [2] -10.2% | viability increase [3] -1% | viability [4] 97.3% | viability [5] 107% | inhibition [6] 2.12% | RAM network inhibition [7] 0.05%

Cc1ccc2cc(CCNS(=O)(=O)c3ccc(F)cc3)c(=O)[nH]c2c1
inactive: growth inhibition [1] -11.5% | growth inhibition [2] -8.69% | viability increase [3] -1.91% | viability [4] 93% | viability [5] 80.5% | inhibition [6] 1.72% | RAM network inhibition [7] 1.31%

CCOC(=O)c1ccc(NC(=O)CSc2nc3c(c(=O)n2C)SC(C)C3)cc1 (centres undefined)
inactive: growth inhibition [1] 1.02% | growth inhibition [2] 7.47% | viability increase [3] -2.01% | viability [4] 72.9% | viability [5] 74.3% | inhibition [6] 0.975% | RAM network inhibition [7] 3.08%

CCOC(=O)c1cc(-c2ccc(C)cc2)n(CC(=O)NCc2ccco2)c1C
inactive: growth inhibition [1] 12.1% | growth inhibition [2] -7.09% | viability increase [3] -5.81% | viability [4] 74.6% | viability [5] 77.5% | inhibition [6] 3.1% | RAM network inhibition [7] 5.82%

Cc1onc(-c2ccccc2Cl)c1C(=O)NCCN1Cc2ccccc2C1=O
inactive: growth inhibition [1] -0.695% | growth inhibition [2] 4.3% | viability increase [3] -4.11% | viability [4] 102% | viability [5] 90.5% | inhibition [6] 0.375% | RAM network inhibition [7] 0.31%

O=C(c1ccc(CNc2c(N3CCOCC3)c(=O)c2=O)cc1)N1CC=C(c2ccccc2)CC1
inactive: growth inhibition [1] -1.62% | growth inhibition [2] -7.31% | viability increase [3] -0.15% | viability [4] 95.3% | viability [5] 94.8% | inhibition [6] 2.02% | RAM network inhibition [7] 6.56%

O=C(O)CCc1nnc2n(Cc3ccc(F)cc3)c(=O)c3ccccc3n12
inactive: growth inhibition [1] -4.64% | growth inhibition [2] 5.36% | viability increase [3] -0.62% | viability [4] 99.2% | viability [5] 90.8% | inhibition [6] 1.04% | RAM network inhibition [7] 1.56%

Cc1cc2nc(-c3cccc(NC(=O)c4ccc(Br)o4)c3C)oc2cc1C
inactive: growth inhibition [1] -0.715% | growth inhibition [2] -9.59% | viability increase [3] 3.53% | viability [4] 87% | viability [5] 84.2% | inhibition [6] 2.33% | RAM network inhibition [7] 2.65%

O=C(c1ccc(CS(=O)(=O)c2ccccc2)o1)N1CCN(c2ncccn2)CC1
inactive: growth inhibition [1] 2.63% | growth inhibition [2] -5.3% | viability increase [3] -4.07% | viability [4] 104% | viability [5] 102% | inhibition [6] 0.185% | RAM network inhibition [7] 2.87%

CC(=O)N(CCCN(C)C)CCC(C)CCC=C(C)C (centres undefined)
inactive: growth inhibition [1] -7.18% | growth inhibition [2] -5.88% | viability increase [3] -2.93% | viability [4] 94.1% | viability [5] 92.7% | inhibition [6] 0.41% | RAM network inhibition [7] 3.84%

c1ccc(-c2nnn(C34CC5CC(CC(C5)C3)C4)n2)cc1
inactive: growth inhibition [1] -4.34% | growth inhibition [2] -0.125% | viability increase [3] 0.19% | viability [4] 90.8% | viability [5] 84.9% | inhibition [6] 0.215% | RAM network inhibition [7] 5.67%

COc1cccc(Cn2nnc(C(=O)NCc3ccc(F)cc3)c2N)c1
inactive: growth inhibition [1] -5.24% | growth inhibition [2] -6.34% | viability increase [3] -1.74% | viability [4] 95% | viability [5] 85.6% | inhibition [6] 0.99% | RAM network inhibition [7] 3.37%

COC(=O)c1ccc(-c2nc(-c3cccs3)no2)cc1
inactive: growth inhibition [1] 11.1% | growth inhibition [2] 10.5% | viability increase [3] -5.21% | viability [4] 84.1% | viability [5] 76.7% | inhibition [6] 2.32% | RAM network inhibition [7] 0.79%

Nc1nc2c(c3c1c(=O)oc1ccccc13)CCCCC2
inactive: growth inhibition [1] -4.79% | growth inhibition [2] 5.31% | viability increase [3] -2.59% | viability [4] 94.9% | viability [5] 96.2% | inhibition [6] 2.28% | RAM network inhibition [7] 2.05%

CC1(C)Cc2c(C#N)c(NCCCO)nc(-c3ccccc3)c2CO1
inactive: growth inhibition [1] -7.54% | growth inhibition [2] -20.9% | viability increase [3] -4.65% | viability [4] 88% | viability [5] 85.3% | inhibition [6] 0.25% | RAM network inhibition [7] -0.94%

O=S(=O)(c1ccccc1)n1ccc2ccccc21
inactive: growth inhibition [1] -3% | growth inhibition [2] 5.11% | viability increase [3] -5.11% | viability [4] 87.4% | viability [5] 89.1% | inhibition [6] 0.255% | RAM network inhibition [7] 6.25%

NS(=O)(=O)c1ccc(CNC(=O)NC2(c3ccccc3)CC2)cc1
inactive: growth inhibition [1] -14.6% | growth inhibition [2] -6.6% | viability increase [3] -2.9% | viability [4] 102% | viability [5] 87.2% | inhibition [6] 1.08% | RAM network inhibition [7] 3.05%

O=C(c1ccco1)N1CCN(C(=O)c2oc(=O)c3ccccc3c2-c2ccccc2)CC1
inactive: growth inhibition [1] -6.24% | growth inhibition [2] -4.58% | viability increase [3] -1.47% | viability [4] 105% | viability [5] 98.5% | inhibition [6] 0.68% | RAM network inhibition [7] 3.83%

Cc1ccc(C(c2sc3ncnn3c2O)N2CCC(C)CC2)cc1 (centres undefined)
inactive: growth inhibition [1] 1.13% | growth inhibition [2] 10.3% | viability increase [3] 3.76% | viability [4] 102% | viability [5] 90.2% | inhibition [6] 1.9% | RAM network inhibition [7] 2.69%

O=C(Cn1nc(Cc2cccnc2)c2ccccc2c1=O)N1CCN(c2ccccn2)CC1
inactive: growth inhibition [1] 4.64% | growth inhibition [2] 2.73% | viability increase [3] 0.48% | viability [4] 94.8% | viability [5] 100% | inhibition [6] 0.985% | RAM network inhibition [7] -0.56%

Cc1onc(-c2ccccc2)c1C(=O)Nc1nnc(N2CCCCCC2)s1
inactive: growth inhibition [1] -15.2% | growth inhibition [2] -12% | viability increase [3] 2% | viability [4] 101% | viability [5] 87.5% | inhibition [6] 1.23% | RAM network inhibition [7] 3.72%

CCc1nc2oc(C(=O)c3ccccc3)c(N)c2c2c1COC(C)(C)C2
inactive: growth inhibition [1] -10.5% | growth inhibition [2] -9.15% | viability increase [3] -4.48% | viability [4] 81.6% | viability [5] 80.1% | inhibition [6] 0.79% | RAM network inhibition [7] 0.85%

O=C(NCCN1CCOCC1)c1ccc(CS(=O)(=O)c2c(Cl)cccc2Cl)o1
inactive: growth inhibition [1] -0.145% | growth inhibition [2] 5.92% | viability increase [3] -0.81% | viability [4] 110% | viability [5] 105% | inhibition [6] 0.74% | RAM network inhibition [7] 0.87%
